Test results published in ChEMBL document CHEMBL1132375, “Synthesis and biochemical evaluation of 3-fluoromethyl-1,2,3, 4-tetrahydroisoquinolines as selective inhibitors of phenylethanolamine N-methyltransferase versus the alpha(2)-adrenoceptor” (J Med Chem, 1999).
pKi: −log10 of the molar value.

Experiments:
[1] = target: Adrenergic receptor alpha-2 (Rattus norvegicus) (UniProt P22086+P19328+P22909); experiment: Ratio for binding affinity towards alpha-2 adrenoceptor to PNMT; format: protein assay
Procedure, shortened: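 Ratio of α2-adrenoceptor Ki (rat cortex, [3H]clonidine binding) to PNMT Ki (bovine adrenal enzyme, radiochemical assay with phenylethanolamine substrate).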

[2] = target: T1, Adrenergic receptor alpha-2 (Rattus norvegicus, UniProt P22086+P19328+P22909); experiment: Compound was tested in vitro for its affinity towards rat Alpha-2 adrenergic receptor; format: protein assay
T1 sequence (P22086 whole entry): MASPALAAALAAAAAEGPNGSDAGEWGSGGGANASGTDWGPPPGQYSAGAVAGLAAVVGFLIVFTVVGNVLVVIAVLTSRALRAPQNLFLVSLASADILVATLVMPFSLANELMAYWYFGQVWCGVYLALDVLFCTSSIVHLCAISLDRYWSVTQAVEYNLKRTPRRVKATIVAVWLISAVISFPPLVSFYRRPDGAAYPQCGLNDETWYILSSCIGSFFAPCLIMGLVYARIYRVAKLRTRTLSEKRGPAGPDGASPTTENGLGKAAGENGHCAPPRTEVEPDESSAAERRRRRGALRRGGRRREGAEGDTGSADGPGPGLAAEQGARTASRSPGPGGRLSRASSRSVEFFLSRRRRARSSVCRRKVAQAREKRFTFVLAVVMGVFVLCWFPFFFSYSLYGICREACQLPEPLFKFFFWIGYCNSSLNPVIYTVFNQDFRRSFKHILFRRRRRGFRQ
T1 sequence (P19328 whole entry): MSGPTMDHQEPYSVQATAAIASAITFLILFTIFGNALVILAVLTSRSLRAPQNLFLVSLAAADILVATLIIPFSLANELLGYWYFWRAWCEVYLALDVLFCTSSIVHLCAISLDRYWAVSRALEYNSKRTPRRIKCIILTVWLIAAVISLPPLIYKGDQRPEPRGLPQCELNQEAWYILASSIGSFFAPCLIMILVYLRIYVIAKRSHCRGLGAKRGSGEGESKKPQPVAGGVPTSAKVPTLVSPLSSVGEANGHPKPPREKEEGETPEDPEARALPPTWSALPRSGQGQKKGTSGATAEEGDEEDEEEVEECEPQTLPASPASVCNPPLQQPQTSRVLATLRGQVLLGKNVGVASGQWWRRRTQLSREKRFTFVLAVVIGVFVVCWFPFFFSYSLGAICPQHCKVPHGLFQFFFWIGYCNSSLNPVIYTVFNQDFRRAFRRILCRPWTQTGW
T1 sequence (P22909 whole entry): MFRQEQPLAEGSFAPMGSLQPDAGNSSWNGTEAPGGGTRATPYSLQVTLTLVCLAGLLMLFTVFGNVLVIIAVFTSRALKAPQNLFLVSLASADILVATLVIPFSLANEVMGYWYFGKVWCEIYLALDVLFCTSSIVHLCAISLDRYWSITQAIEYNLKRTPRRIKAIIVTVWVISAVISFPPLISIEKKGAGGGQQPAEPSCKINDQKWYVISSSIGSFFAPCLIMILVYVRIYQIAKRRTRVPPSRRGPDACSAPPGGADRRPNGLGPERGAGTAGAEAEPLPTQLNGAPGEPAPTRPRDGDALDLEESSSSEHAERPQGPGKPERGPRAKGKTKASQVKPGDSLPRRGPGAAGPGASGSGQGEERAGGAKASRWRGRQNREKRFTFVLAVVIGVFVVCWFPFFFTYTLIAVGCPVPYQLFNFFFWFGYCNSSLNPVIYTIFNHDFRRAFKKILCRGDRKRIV
Procedure, shortened: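 Membranes from male Sprague-Dawley rat cortex, homogenized in ice-cold 50 mM Tris/HCl pH 7.7 and washed by three 50000g spins. Incubated with [3H]clonidine (final 2.0 nM) and varied inhibitor concentrations, 25 °C for 30 min, then vacuum-filtered on GF/B and counted. Nonspecific binding with 2 μM phentolamine. IC50 by log-probit, converted to Ki = IC50/(1+[clonidine]/KD).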

[3] = target: T2, Phenylethanolamine N-methyltransferase (Bos taurus, UniProt P10938); experiment: Affinity for bovine Phenylethanolamine N-Methyltransferase
T2 sequence (P10938 whole entry): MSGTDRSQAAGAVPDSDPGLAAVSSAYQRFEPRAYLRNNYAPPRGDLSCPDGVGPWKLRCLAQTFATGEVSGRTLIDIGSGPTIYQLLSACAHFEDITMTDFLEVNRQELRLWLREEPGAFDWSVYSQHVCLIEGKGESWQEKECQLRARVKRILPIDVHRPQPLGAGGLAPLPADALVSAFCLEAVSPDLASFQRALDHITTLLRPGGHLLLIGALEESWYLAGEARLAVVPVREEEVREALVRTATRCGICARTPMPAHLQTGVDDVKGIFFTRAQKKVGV

[4] = target: T2, Phenylethanolamine N-methyltransferase; experiment: Affinity for bovine Phenylethanolamine N-Methyltransferase (PNMT)

SMILES | Ratio [1] | Ki [2] | pKi [3] | pKi [4]
NS(=O)(=O)c1ccc2c(c1)CNC(CF)C2 (centres undefined) | 1000 | 680 µM | 6.18 | 
OCC1Cc2ccccc2CN1 (centres undefined) | 6 |  |  | 
CS(=O)(=O)c1ccc2c(c1)CNC(CF)C2 (centres undefined) | 140 | 230 µM | 5.80 | 
[N-]=[N+]=Nc1ccc2c(c1)CNC(CF)C2 (centres undefined) | 28 | 47 µM |  | 5.77
COc1ccc2c3c([nH]c2c1)C=NCC3 | 4.4 |  |  | 
FCC1Cc2ccc(Br)cc2CN1 (centres undefined) | 10 | 6.4 µM |  | 6.19
FCC1Cc2ccccc2CN1 (centres undefined) | 2.5 | 3.8 µM |  | 5.82
CS(=O)(=O)c1ccc2c(c1)CNC(CO)C2 (centres undefined) | 1000 |  |  | 
CC1Cc2ccccc2CN1 (centres undefined) | 0.36 |  |  | 
Clc1ccc2c(c1Cl)CNCC2 | 0.095 |  |  | 
CCC1Cc2ccccc2CN1 (centres undefined) | 0.028 |  |  | 
O=S(=O)(NCc1ccccc1)c1ccc2c(c1)CNC(CF)C2 (centres undefined) | 17 | 110 µM | 5.19 | 
CS(=O)(=O)c1ccc2c(c1)CNC(C(F)(F)F)C2 (centres undefined) | 110 |  |  | 
COCC1Cc2ccccc2CN1 (centres undefined) | 0.3 |  |  | 
FCC1Cc2ccc(C(F)(F)F)cc2CN1 (centres undefined) | 130 | 41 µM |  | 6.49
CNS(=O)(=O)c1ccc2c(c1)CNC(CF)C2 (centres undefined) | 130 | 310 µM | 5.62 | 
O=S(=O)(Nc1ccc(Cl)cc1)c1ccc2c(c1)CNC(CF)C2 (centres undefined) | 220 | 160 µM | 6.13 | 
FC(F)(F)C1Cc2ccc(Br)cc2CN1 (centres undefined) | 1900 |  |  | 
FCC1Cc2ccc(N=C=S)cc2CN1 (centres undefined) | 39 | 22 µM |  | 6.24
NS(=O)(=O)c1ccc2c(c1)CNC(CO)C2 (centres undefined) | 4100 |  |  | 
N#Cc1ccc2c(c1)CNC(CF)C2 (centres undefined) | 420 | 460 µM | 5.96 | 
FCC1Cc2ccc(I)cc2CN1 (centres undefined) | 34 | 7.1 µM | 6.68 | 
O=[N+]([O-])c1ccc2c(c1)CNC(CF)C2 (centres undefined) | 140 | 76 µM | 6.27 | 
